# In PubChem BioAssay AID743247 (Broad Institute, 2014):
# Where “and” joins values, the source holds several entries; their conditions need not be identical. Identical values can stand only once. Screen size: about 350,000 compounds; about 300 (0.086%) were called active. The entries come from a sample that favours actives as a whole. Values without a mark were called inactive.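 The calls were made as follows: active = mean inhibition across replicates of 30% or more, regardless of how many single replicates reach that level; inconclusive = mean under 30% yet at least half of replicates reach 30%; inactive = the rest.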
# Test: blockers of fibronectin fibrillogenesis by fibroblasts – AH1F cells, Alexa488-fibronectin fluorescence, plate reader, primary screen (AID 743247);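 also: positive control wells lacked labelled fibronectin entirely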
# Conditions: Alexa488-fibronectin deposition fluorescence, overnight, at 12.6 µM, stronger effect = higher value
# Method in brief: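 test system = AH1F fibroblasts assembling fluorescent fibronectin matrix | quantity = 10000 AH1F cells per well | buffer or medium = DMEM plus 2% serum, read in PBS | doses = single dose, pinned | incubation = 1 h cell attachment, overnight exposure to compound and label | detection = fluorescence at 485 nm excitation, 525 nm emission | read-out basis = inhibition from reduced deposited-fibronectin fluorescence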
row,SMILES,inhibition
1,N#C[C@H]1[C@H](c2ccccc2-c2ccc(F)cc2)[C@H](CO)N1C(=O)Cc1ccncc1,-14.3%
2,CN1c2ccc(-c3cccc(C#N)c3)cc2[C@H]2[C@H](CCN2S(=O)(=O)c2cccc(F)c2)[C@@H]1CO,13.8%
3,O=C(c1cccnc1)N1C[C@H]2[C@@H](c3ccccc31)[C@H](CO)N2C(=O)C1CC1,7.1%
4,CC(=O)N(C)C[C@@H]1Oc2ccc(NC(=O)NC(C)C)cc2C(=O)N(C)C[C@H]1C,0.044%
5,C[C@@H]1CCCCO[C@H](CN(C)C)[C@H](C)CN([C@@H](C)CO)C(=O)c2cc(NS(=O)(=O)c3cn(C)cn3)ccc2O1,-0.203%
6,O=C1NCCCOCc2cn(nn2)CC[C@@H]1Cc1ccc(-c2ccccc2)cc1,1.3%
7,COc1ccc(S(=O)(=O)Nc2ccc3c(c2)C(=O)N(C)C[C@@H](OC)[C@H](C)CN(C(=O)NC(C)C)[C@H](C)CO3)cc1,6.84%
8,COc1ccccc1C#Cc1ccc([C@H]2[C@@H](C#N)N(C(=O)C3CCCCC3)[C@@H]2CO)cc1,-2.57%
9,CN(C)c1ccc2c(c1)[C@H]1C[C@H](CC(=O)NCc3ccc(Cl)cc3)O[C@H](CO)[C@H]1O2,1.04%
10,C[C@H](CO)N1C[C@H](C)[C@@H](CN(C)Cc2ccncc2)Oc2cc(Br)ccc2S1(=O)=O,-7.26%
11,O=C(C1CCOCC1)N1CC(=O)N2[C@H](CO)[C@@H](c3ccc(C#CC4CCCC4)cc3)[C@H]2C1,-4.97%
12,COc1ccc(-c2ccc3c(c2)O[C@@H](CN(C)CC2CCOCC2)[C@@H](C)CN([C@@H](C)CO)S3(=O)=O)cc1,5.61%
13,COc1ccc2c3c(n(C)c2c1)[C@H](CO)N(C(C)=O)CC31CN(Cc2ccc(Cl)cc2)C1,9.57%
14,COc1ccc(-c2ccc3c(c2)[C@@H]2[C@@H](CCN2C(=O)NC2CCCC2)[C@@H](CO)N3C)cc1,5.47%
15,C[C@@H]1CC=CC[C@H](c2ccc(F)cc2)NC(=O)[C@@H](Cc2ccccc2)N(C)C(=O)c2ccccc2O1 (mixture of isomers),7.06%
16,CCC(=O)Nc1ccc2c(c1)C(=O)N(C)C[C@@H](OC)[C@@H](C)CN(C(=O)CN(C)C)[C@@H](C)CO2,2.05%
17,O=C(C1CCC1)N1CC[C@H]2[C@H](CO)Nc3ccc(-c4cccc(F)c4)cc3[C@H]21,-4.67%
18,O=C(Nc1cc(S(=O)(=O)N2CCCCC2)ccc1Cl)C1COc2ccccc2O1 (centres undefined),1.13%
19,C[C@@H]1CCCCO[C@H](CN(C)C(=O)c2ccccc2)[C@@H](C)CN([C@H](C)CO)C(=O)c2cc(NC(=O)c3ccccc3)ccc2O1,7%
20,C[C@H]1CN(C)C(=O)c2cccc(N(C)C)c2O[C@@H]1CN(C)C,-26.9%
21,CS(=O)(=O)N1C[C@@H]2C(c3ccccc3)[C@H](C1)N2CC(F)(F)F (some centres undefined),-13.1%
22,O=C1N[C@H](Cc2ccccc2)COCc2cn(nn2)CC[C@@H]1Cc1ccc(-c2ccccc2)cc1,7.74%
23,Cc1ccc(-n2ncc3c(=O)[nH]cnc32)c(C)c1,-2.15%
24,COc1cccc(C#Cc2ccc3c(c2)[C@@H]2[C@@H](CCN2S(=O)(=O)c2ccc(C)cc2)[C@@H](CO)N3)c1,2.44%
25,CCC(=O)N1CC2(C1)[C@@H](c1ccccc1)[C@H](CO)N2CC1CCOCC1,-2.08%
26,CC(C)NC(=O)Nc1ccc2c(c1)CC(=O)N(C)C[C@@H](C)[C@@H](CN(C)C(=O)OC(C)(C)C)O2,-1.15%
27,COCC(=O)N(C)C[C@H]1[C@@H](c2ccccc2)[C@H](CO)N1C(=O)Cc1ccncc1,-3.58%

row,SMILES,inhibition
1,CO[C@@H]1CN(C)C(=O)c2cc(NC(=O)c3cccc(Oc4ccccc4)c3)ccc2OC[C@H](C)NC[C@@H]1C,15.5%
2,CO[C@H]1CN(C)C(=O)c2ccc(NC(=O)C3CCC3)cc2OC[C@H](C)NC[C@@H]1C,4.29%
3,O=C1N[C@H](c2ccccc2)COCc2cn(nn2)CC[C@@H]1Cc1ccc(Cl)cc1,-8.81%
4,CC(=O)Nc1cccc2c1O[C@@H](CN(C)C(C)=O)[C@@H](C)CN(C)C2=O,-3.62%
5,Cc1ccccc1S(=O)(=O)N[C@@H]1CC[C@@H](CCNS(=O)(=O)c2cccc(F)c2)O[C@H]1CO,-1.75%
6,O=C(C[C@@H]1CC[C@@H](NC(=O)C2CC2)[C@@H](CO)O1)NCc1ccccc1Cl,-5.16%
7,CC(C)NC(=O)N[C@H]1CC[C@H](CC(=O)NCCCN(C)C)O[C@H]1CO,-22.3%
8,COC(=O)c1nc(NC(=O)c2ccccc2)n[nH]1,5.02%
9,C[C@@H]1CN([C@@H](C)CO)C(=O)Cc2cc(NC(=O)Nc3ccc4c(c3)OCO4)ccc2O[C@H]1CN(C)S(=O)(=O)c1ccccc1,0.36%
10,CC[C@@H]1CC=CC[C@H](C)Oc2ccccc2C(=O)N(C)[C@H](Cc2ccccc2)C(=O)N1 (mixture of isomers),-1.05%
11,CC(=O)N1C[C@@H]2C(c3ccccc3)[C@@H](C1)N2C(=O)NC(C)C (some centres undefined),-6.49%
12,C[C@@H]1C(=O)N[C@H](c2ccc3c(c2)OCO3)CC=CC[C@H](C)Oc2ccccc2C(=O)N1C (mixture of isomers),-8.64%
13,O=C1C[C@@H](c2ccccc2)C(=O)N[C@H](c2ccc(F)cc2)C/C=C\CCN1,-8.29%
14,Cc1cccc(-n2ncc(Cl)c(Cl)c2=O)c1,51.7% (active)
15,O=C1[C@H](Cc2ccc(C(F)(F)F)cc2)CCn2nncc2COC[C@@H]2CCCCN12,4.17%
16,COc1ccc(-c2ccccc2[C@H]2[C@@H](CO)N(C(=O)c3cccnc3)[C@H]2C#N)cc1,0.791%
17,C[C@@H]1CN([C@H](C)CO)C(=O)c2c(c3ccccc3n2C)-c2ccccc2CO[C@@H]1CN(C)Cc1ccccc1C(F)(F)F,3.35%
18,COc1cccc(C(=O)Nc2ccc3c(c2)C(=O)N(C)[C@H]2CC[C@@H](CC(=O)N[C@H](C)c4ccccc4)O[C@H]2CO3)c1,1.83%
19,CCCNC(=O)N1[C@@H]2CNC[C@H]1C2c1ccc(-c2cccc(C)c2)cc1 (some centres undefined),-3.69% and -7.75%
20,O=C(C[C@@H]1CC[C@@H](NC(=O)Nc2ccc(F)cc2)[C@H](CO)O1)NCCN1CCCC1,0.829%
21,CCCC(=O)Nc1ccc2c(c1)OC[C@H](C)N(CCc1ccccc1)C[C@H](C)[C@@H](OC)CN(C)C2=O,-9.33%
22,O=C(Nc1ccccc1Cl)/C(Cl)=C(\Cl)S(=O)c1ccccc1 (centres undefined),41.6% (active)
23,COc1cccc(C(=O)Nc2ccc3c(c2)OC[C@H](C)NC[C@H](C)[C@H](OC)CN(C)C3=O)c1,3.33%
24,CO[C@H]1CN(C)C(=O)c2ccc(NC(=O)C3CC3)cc2OC[C@@H](C)N(C(=O)c2ccccn2)C[C@@H]1C,2.68%
25,C[C@@H]1CC(=O)N[C@H](c2ccccc2)C/C=C\C[C@H](c2ccccc2)NC1=O,-9.6%
26,CN(C)C(=O)C[C@H]1C[C@H]2c3cc(NC(=O)Nc4ccccc4F)ccc3O[C@H]2[C@@H](CO)O1,-8.8%
27,Cc1cccc(-n2ncc3c(=O)[nH]c(SCC(=O)Nc4cc(C)on4)nc32)c1,-0.734%
